# Source: PubChem BioAssay
# Runt-SMMHC FRET = inhibitors of human RUNX1 Runt domain binding to CBFb-SMMHC | actives 0.74% (n = 220,000) | AID 1434 | Q01196+Q13951 | Cerulean-Runt/Venus-CBFb-SMMHC FRET ratio 530/480, 1 h | inhibition, % at 20 µM;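 active means mean inhibition across duplicate retests at 20 µM reaching about 50%, limit read from the data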;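 further: 0% = DMSO wells and 100% = wells with excess untagged CBFb-SMMHC; inhibitors lower the FRET ratio by blocking Runt binding to CBFb-SMMHC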
# p97 inhibitor = human p97 ATPase inhibition; inhibition, % at 8 µM; recombinant p97 ATPase, Kinase-Glo ATP luminescence, 3 h; actives 0.42% (n = 220,000); in the data active means inhibition above about 15%;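 further: 0% = DMSO vehicle and 100% = wells lacking enzyme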
# Tb hexokinase = T. brucei hexokinase 1 inhibition. actives 0.11% (n = 220,000). recombinant TbHK1, G6PDH-coupled NADH A340. inhibition, % at 10 µM. AID 1430;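 active means inhibition of 50% or more in the single-dose primary screen; inactive means inhibition below 50%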
# Hck-Nef inh = human Hck-Nef kinase inhibition; Recombinant Hck-YEEI plus Nef, Z-Lyte FRET kinase assay; actives 0.68% (n = 220,000); inhibition, % at 20 µM; P08631;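 active means Hck-Nef kinase inhibition above about 50%, limit read from the data; inactive means inhibition below that limit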;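 further: 0% = DMSO with Hck plus Nef and 100% = Hck alone without Nef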
# Target sequence (P08631 whole entry, looked up): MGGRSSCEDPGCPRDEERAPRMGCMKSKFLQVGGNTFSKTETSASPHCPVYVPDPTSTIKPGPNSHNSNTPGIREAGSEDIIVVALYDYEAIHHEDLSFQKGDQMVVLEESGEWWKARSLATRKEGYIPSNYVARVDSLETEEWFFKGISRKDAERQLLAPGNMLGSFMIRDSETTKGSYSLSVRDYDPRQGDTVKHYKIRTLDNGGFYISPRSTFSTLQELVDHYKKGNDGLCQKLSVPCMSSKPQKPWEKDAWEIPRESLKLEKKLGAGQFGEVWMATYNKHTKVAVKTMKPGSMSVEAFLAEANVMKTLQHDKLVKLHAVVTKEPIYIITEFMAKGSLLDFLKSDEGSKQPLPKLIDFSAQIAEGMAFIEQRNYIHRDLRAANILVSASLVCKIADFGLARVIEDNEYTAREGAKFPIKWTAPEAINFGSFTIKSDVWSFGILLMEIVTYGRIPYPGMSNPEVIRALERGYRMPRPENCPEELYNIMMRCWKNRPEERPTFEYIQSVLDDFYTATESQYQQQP
# RanGTP-Impb inh = disruptors of Ran-importin-beta complex formation – biochemical, FRET, CFP-Ran, YFP-importin-beta, homogeneous, primary screen. cell-free CFP-Ran/YFP-importin-beta FRET ratio. inhibition, % (no concentration beside the values). actives 1.1% (n = 300,000). AID 2216;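 active means more than half of the replicate wells show a fall in the fluorescence ratio signal beyond about 16%, limit read from the data, passing the limit was not always enough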;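 further: 0% = DMSO wells and 100% = Ran loaded with GDP instead of GTP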
# Runt-CBFb FRET = inhibitors of human RUNX1 Runt domain binding to CBFb; Q01196+Q13951; Cerulean-Runt/Venus-CBFb FRET ratio 530/480, 1 h; inhibition, % at 20 µM; actives 0.46% (n = 220,000);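 active means inhibition over about 50% at 20 µM in the single-dose screen, limit read from the data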;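 further: 0% = DMSO wells and 100% = excess unlabeled CBFb competitor control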
#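 Assay system: Cerulean-Runt domain fusion protein, energy donor; Signal: fluorescence energy transfer, 422 nm excitation, 530/480 nm emission; Timing: 1 h compound exposure, room temperature; Control set: unlabeled CBFb; Medium: Tris buffer pH 7.5 with salts and BSA; Compound: single test concentration of 20 µM, 1% DMSO final; Probe or stimulus: Venus-CBFb 100 nM.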
# Hck-Nef confirm = Hck-Nef kinase inhibition, confirmation | shares compounds with Hck-Nef inh | actives 28% (n = 1,300) | calls only at 10 µM | Recombinant Hck-YEEI:Nef, Z-Lyte FRET kinase assay;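 active means average inhibition of at least 50%, with Z-scores no higher than 3 in both the phospho-tyrosine peptide and fluorescence counterscreens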
# Starred values were filed as active, the others as inactive; i = inactive; nt = not tested or not shown; + = active, no number. The list is not random: actives were taken first. Their share in the collection is about 2.1%.
SMILES,Runt-SMMHC FRET,p97 inhibitor,Tb hexokinase,Hck-Nef inh,RanGTP-Impb inh,Runt-CBFb FRET,Hck-Nef confirm
COc1ccc(-n2nc(C(=O)NCC3CCCO3)c3ccccc3c2=O)cc1 (configuration not stated),nt,nt,nt,nt,5,nt,nt
O=c1c(-c2ccc(O)cc2)coc2cc(O)cc(O)c12,-2,nt,-35,52*,2,15,i
CC1CN(C(=O)c2cc3c(=O)n4ccccc4nc3n2C)CC(C)O1 (configuration not stated),nt,nt,nt,nt,6,nt,nt
O=C1CCCC2=C1C(c1cccc(O)c1)c1c(ccc3ncccc13)N2 (configuration not stated),2,-1,-11,65*,2,4,i
COc1ccc(C(=O)N2CCCC(C(=O)N3CCCCCC3)C2)cc1 (configuration not stated),2,-1,-7,57*,-1,-1,i
COc1ccc(CCNC(=O)C2CCCN(S(=O)(=O)N3CC(C)CC(C)C3)C2)cc1OC (configuration not stated),nt,nt,nt,nt,1,nt,nt
O=C(NC1CC1)c1ccc(CSCc2ccccc2Cl)o1,nt,nt,nt,nt,-3,nt,nt
CCN1CCCc2cc(CN(CCN3CCOCC3)C(=S)Nc3ccc(OC)c(OC)c3)ccc21,-4,4,0,52*,1,-4,i
Cc1cc(C)c2c(=O)n(CC(=O)N3CCC(Cc4ccccc4)CC3)sc2n1,50*,0,-3,-11,-4,-15,nt
C[C@H](NC(=O)Nc1ccccc1F)C(=O)O,-2,-2,0,0,-2,0,nt
CCOC(=O)N1CCc2c(sc3nc4n(c(=O)c23)N=C(c2ccc(OC)cc2)CS4)C1,0,0,-48,77*,8,0,+
O=C(OC(C(=O)NCc1ccc(F)cc1)c1ccccc1)c1ccco1 (configuration not stated),nt,nt,nt,nt,10,nt,nt
CCN(CC)S(=O)(=O)c1ccc(N2CCOCC2)c(NC(=O)C2CC2)c1,nt,nt,nt,nt,-2,nt,nt
Cc1ccc(-n2sc3ccccc3c2=O)cc1S(=O)(=O)N1CCCCC1,22,5,93*,115*,3,-35,+
CCOC(=O)NCCOC(=O)Nc1ccc(Cl)cc1,-4,4,-2,58*,-2,2,i
O=c1c(-c2c(O)cc(O)c3c(=O)cc(-c4ccc(O)cc4)oc23)c(-c2ccc(O)cc2)oc2cc(O)cc(O)c12,-4,nt,-11,66*,nt,-2,i
COc1c(-c2ccc(O)cc2)oc2cc(O)cc(O)c2c1=O,-7,nt,-15,53*,nt,1,i
Cc1cccc(C)c1NC(=O)CN(C)C(=O)Cc1cccc(C(F)(F)F)c1,nt,nt,nt,nt,-3,nt,nt
C=CCN1C(=O)c2ccc(C(=O)NCCc3ccc(F)cc3)cc2C1=O,nt,nt,nt,nt,2,nt,nt
COc1ccc(-c2oc3ncnc(NCCCN4CCOCC4)c3c2-c2ccc(OC)cc2)cc1,-8,-5,-28,94*,1,-2,+
N#Cc1c(N)sc(=S)c2c1CCN(Cc1ccccc1)C2,31,nt,nt,nt,nt,25,nt
CN1CCc2c(sc(NC(=O)c3ccc(C(=O)c4ccccc4)cc3)c2C(N)=O)C1,nt,nt,nt,nt,2,nt,nt
COc1ccc(/C=C2/C(=O)N(c3ccccc3)N=C2C)cc1,nt,nt,nt,nt,-1,nt,nt
COc1ccc(S(=O)(=O)Nc2cc3c(cc2C(C)=O)OCO3)cc1,nt,6,-9,54*,0,nt,i
Cc1ccc(O)c(C(CC(=O)NC(C)C)c2ccccc2)c1 (configuration not stated),-1,5,2,14,0,0,nt
Cc1ccc2nc3c(cc(C(=O)NCC4CCCO4)c(=N)n3CCCOC(C)C)c(=O)n2c1 (configuration not stated),41,0,-1,182*,nt,11,i
COc1cccc(CNC(=O)c2cc(S(=O)(=O)N3CCCC3)cn2C)c1,nt,nt,nt,nt,1,nt,nt
